Data published in ChEMBL document CHEMBL1155306, “Inhibitors of HIV-1 attachment. Part 3: A preliminary survey of the effect of structural variation of the benzamide moiety on antiviral activity” (Bioorg Med Chem Lett, 2009).

Experiments:
[1] = Cytotoxicity against human HeLa67 cell after 3 days by XTT assay; assay type: cell-based; conditions: HeLa67 cells
Outline: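 HeLa67 cells treated in parallel with the antiviral assay. Viability read by XTT three days after compound addition. Values are means of two or more experiments unless noted otherwise.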

[2] = test system: Human immunodeficiency virus 1; test: Antiviral activity against HIV1 infected human HeLa67 cells coexpressing JRFL-LUCENV after 3 days by luciferase reporter assay; assay type: functional, organism-based; conditions: Human immunodeficiency virus 1, HeLa67, 72 h
Outline: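 JRFL-Luc ΔEnv pseudotyped virus, titered by serial dilution on HeLa67 cells (CD4+/CCR5+). Fourfold serial dilutions of compound added to infected cells at the time of infection. Luciferase activity read after three days and compared with no-compound controls to derive EC50. Values are means of two or more experiments.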

Row | SMILES | EC50 [2] | CC50 at 72 h [1]
1 | O=C(C(=O)N1CCN(C(=O)c2ccccc2)CC1)c1c[nH]c2cccc(F)c12 | – | > 300 µM
2 | O=C(C(=O)N1CCN(C(=O)c2ccco2)CC1)c1c[nH]c2cccc(F)c12 | 0.0054 µM | > 300 µM
3 | O=C(C(=O)N1CCN(C(=O)c2occc2Br)CC1)c1c[nH]c2cccc(F)c12 | 0.0014 µM | 236 µM
4 | O=C(C(=O)N1CCN(C(=O)c2c[nH]cn2)CC1)c1c[nH]c2cccc(F)c12 | 1.23 µM | > 300 µM
5 | O=C(C(=O)N1CCN(C(=O)c2sccc2Br)CC1)c1c[nH]c2cccc(F)c12 | 0.0032 µM | 69.7 µM
6 | O=C(C(=O)N1CCN(C(=O)c2cc(F)c(F)c(F)c2)CC1)c1c[nH]c2ccccc12 | 55 µM | > 300 µM
7 | O=C(C(=O)N1CCN(C(=O)C2CCCCC2)CC1)c1c[nH]c2ccccc12 | 3.5 µM | > 300 µM
8 | O=C(C(=O)N1CCN(C(=O)c2cscn2)CC1)c1c[nH]c2cccc(F)c12 | 0.0087 µM | > 250 µM
9 | O=C(C(=O)N1CCN(C(=O)c2ccccn2)CC1)c1c[nH]c2cccc(F)c12 | 0.0045 µM | > 300 µM
10 | O=C(C(=O)N1CCN(C(=O)c2ccsc2)CC1)c1c[nH]c2cccc(F)c12 | 0.0004 µM | > 300 µM
11 | O=C(C(=O)N1CCN(C(=O)c2cccnc2)CC1)c1c[nH]c2cccc(F)c12 | 0.154 µM | > 300 µM
12 | O=C(C(=O)N1CCN(C(=O)c2ccno2)CC1)c1c[nH]c2cccc(F)c12 | 0.156 µM | > 300 µM
13 | O=C(C(=O)N1CCN(C(=O)c2cccs2)CC1)c1c[nH]c2cccc(F)c12 | 0.0007 µM | > 300 µM
14 | O=C(C(=O)N1CCN(C(=O)c2c(F)cc(F)cc2F)CC1)c1c[nH]c2ccccc12 | > 54 µM | > 300 µM
15 | O=C(C(=O)N1CCN(C(=O)Cc2ccccc2)CC1)c1c[nH]c2cccc(F)c12 | > 50 µM | > 300 µM
16 | O=C(C(=O)N1CCN(C(=O)CC2CCCCC2)CC1)c1c[nH]c2ccccc12 | > 100 µM | 158 µM
17 | Cc1ccsc1C(=O)N1CCN(C(=O)C(=O)c2c[nH]c3cccc(F)c23)CC1 | 0.0173 µM | 260 µM
18 | O=C(C(=O)N1CCN(C(=O)c2ccncc2)CC1)c1c[nH]c2cccc(F)c12 | 0.0237 µM | > 205 µM
19 | N#Cc1ccoc1C(=O)N1CCN(C(=O)C(=O)c2c[nH]c3cccc(F)c23)CC1 | 0.007 µM | 187 µM
20 | O=C(C(=O)N1CCN(C(=O)c2sccc2Cl)CC1)c1c[nH]c2cccc(F)c12 | 0.0119 µM | 50.5 µM
21 | CC(C)(C)c1ccc(C(=O)N2CCN(C(=O)C(=O)c3c[nH]c4ccccc34)CC2)cc1 | 9 µM | 31 µM
22 | O=C(C(=O)N1CCN(C(=O)c2ccoc2)CC1)c1c[nH]c2cccc(F)c12 | 0.0204 µM | > 300 µM
23 | O=C(C(=O)N1CCN(C(=O)c2occc2Cl)CC1)c1c[nH]c2cccc(F)c12 | 0.0031 µM | 250 µM
24 | O=C(C(=O)N1CCN(C(=O)c2cc[nH]n2)CC1)c1c[nH]c2cccc(F)c12 | 0.0718 µM | > 300 µM
25 | Cc1nc(C(=O)N2CCN(C(=O)C(=O)c3c[nH]c4cccc(F)c34)CC2)cs1 | 0.0228 µM | > 300 µM
26 | O=C(C(=O)N1CCN(C(=O)c2cc(F)c(F)c(F)c2F)CC1)c1c[nH]c2ccccc12 | > 100 µM | > 300 µM

Continued, in another order:

Row | EC50 [2] | SMILES | CC50 at 72 h [1]
27 | 6.7 µM | O=C(C(=O)N1CCN(C(=O)c2c(F)cccc2F)CC1)c1c[nH]c2ccccc12 | > 300 µM
28 | 14.5 µM | O=C(C(=O)N1CCN(C(=O)c2ccc(Cl)c(Cl)c2)CC1)c1c[nH]c2ccccc12 | 123 µM
29 | 3.5 µM | O=C(C(=O)N1CCN(C(=O)c2cccc(Cl)c2F)CC1)c1c[nH]c2ccccc12 | > 300 µM
30 | > 100 µM | O=C(C(=O)N1CCN(C(=O)Cc2ccccc2)CC1)c1c[nH]c2ccccc12 | > 300 µM
31 | 30 µM | O=C(C(=O)N1CCN(C(=O)c2ccc(Br)cc2)CC1)c1c[nH]c2ccccc12 | > 240 µM
32 | 10.5 µM | O=C(C(=O)N1CCN(C(=O)c2ccccc2Br)CC1)c1c[nH]c2ccccc12 | > 300 µM
33 | 2.49 µM | O=C(C(=O)N1CCN(C(=O)c2ccc(O)cc2)CC1)c1c[nH]c2ccccc12 | 136 µM
34 | 36.5 µM | O=C(C(=O)N1CCN(C(=O)c2cc(F)c(F)cc2F)CC1)c1c[nH]c2ccccc12 | > 300 µM
35 | 35 µM | O=C(C(=O)N1CCN(C(=O)c2ccccc2Cl)CC1)c1c[nH]c2ccccc12 | > 300 µM
36 | 8.91 µM | O=C(C(=O)N1CCN(C(=O)c2ccc(F)cc2)CC1)c1c[nH]c2ccccc12 | 280 µM
37 | > 10 µM | COc1ccccc1C(=O)N1CCN(C(=O)C(=O)c2c[nH]c3ccccc23)CC1 | > 300 µM
38 | 8.38 µM | Cc1ccc(C(=O)N2CCN(C(=O)C(=O)c3c[nH]c4ccccc34)CC2)cc1 | > 99 µM
39 | 86.5 µM | Cc1ccncc1C(=O)N1CCN(C(=O)C(=O)c2c[nH]c3ccccc23)CC1 | > 300 µM
40 | 3.65 µM | O=C(C(=O)N1CCN(C(=O)c2ccccc2O)CC1)c1c[nH]c2ccccc12 | 194 µM
41 | 8.3 µM | O=C(C(=O)N1CCN(C(=O)c2ccc(F)c(F)c2)CC1)c1c[nH]c2ccccc12 | > 300 µM
42 | 1.55 µM | O=C(C(=O)N1CCN(C(=O)c2ccccn2)CC1)c1c[nH]c2ccccc12 | > 300 µM

Row | EC50 [2] | SMILES | CC50 at 72 h [1]
43 | 6.7 µM | O=C(C(=O)N1CCN(C(=O)c2cccc(Br)c2)CC1)c1c[nH]c2ccccc12 | 76 µM
44 | > 56 µM | COc1cccc(C(=O)N2CCN(C(=O)C(=O)c3c[nH]c4ccccc34)CC2)c1 | > 300 µM
45 | 18 µM | O=C(C(=O)N1CCN(C(=O)c2cccc(Cl)c2Cl)CC1)c1c[nH]c2ccccc12 | 235 µM
46 | > 0.5 µM | CN(C)c1ccccc1C(=O)N1CCN(C(=O)C(=O)c2c[nH]c3ccccc23)CC1 | 89 µM
47 | 37 µM | O=C(C(=O)N1CCN(C(=O)c2ccc(Cl)cc2Cl)CC1)c1c[nH]c2ccccc12 | 111 µM
48 | 30.2 µM | COc1ccc(C(=O)N2CCN(C(=O)C(=O)c3c[nH]c4ccccc34)CC2)cc1 | 129 µM
49 | 2.76 µM | O=C(C(=O)N1CCN(C(=O)c2cccc(F)c2)CC1)c1c[nH]c2ccccc12 | 200 µM
50 | > 100 µM | O=C(C(=O)N1CCN(C(=O)c2cccc3ccccc23)CC1)c1c[nH]c2ccccc12 | > 300 µM
51 | 17.5 µM | O=C(C(=O)N1CCN(C(=O)c2cccc(Cl)c2)CC1)c1c[nH]c2ccccc12 | 117 µM
52 | 0.391 µM | O=C(C(=O)N1CCN(C(=O)c2ccccc2F)CC1)c1c[nH]c2ccccc12 | 101 µM
53 | > 100 µM | CN(C)c1ccc(C(=O)N2CCN(C(=O)C(=O)c3c[nH]c4ccccc34)CC2)cc1 | > 300 µM
54 | 65.8 µM | O=C(C(=O)N1CCN(C(=O)c2ccc(Cl)cc2)CC1)c1c[nH]c2ccccc12 | 92 µM
55 | > 0.5 µM | CN(C)c1cccc(C(=O)N2CCN(C(=O)C(=O)c3c[nH]c4ccccc34)CC2)c1 | 230 µM
56 | 6 µM | O=C(C(=O)N1CCN(C(=O)c2ccc(F)cc2F)CC1)c1c[nH]c2ccccc12 | > 300 µM
57 | 82 µM | CCCc1ccc(C(=O)N2CCN(C(=O)C(=O)c3c[nH]c4ccccc34)CC2)cc1 | 48 µM
58 | 4.2 µM | O=C(C(=O)N1CCN(C(=O)c2cccnc2)CC1)c1c[nH]c2ccccc12 | > 300 µM
